Key:
HeLa = test: Antiproliferative activity against human HeLa cell line assessed as incorporation [14C]thymidine; format: functional, cell-based
Procedure, shortened: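 HeLa cervical carcinoma cells. Proliferation was read as ¹⁴C-thymidine incorporation into cellular DNA, and the IC₅₀ for inhibition of proliferation was derived from that.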

[1] = target: Cyclin-dependent kinase 1/cyclin B (Homo sapiens, UniProt P06493); test: Inhibition of CDK1/cyclinB by Flashplate assay; format: protein-complex assay
Procedure, shortened: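 CDK1 complexed with cyclin B phosphorylated a biotinylated histone-H1 peptide substrate using ³³P-γ-ATP. The substrate was immobilized in a Flashplate format, and inhibition was read as reduced ³³P incorporation into the substrate.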

SMILES | IC50 (HeLa) [nM] | IC50 [1] [nM]
CS(=O)(=O)n1cc(-c2ccnc(NC3CCCCC3)n2)c2cccnc21 | 393 | 
CCc1ccccc1Nc1nccc(-c2c[nH]c3ncccc23)n1 | 292 | 
Oc1ccccc1Nc1nccc(-c2c[nH]c3ncccc23)n1 | 955 | 
COc1ccccc1Nc1nccc(-c2c[nH]c3ncccc23)n1 | 350 | 
Cc1ccc(Nc2nccc(-c3c[nH]c4ncccc34)n2)cc1 | 220 | 
c1ccc(Nc2nccc(-c3c[nH]c4ncccc34)n2)cc1 | 382 | 
CN(C)CCn1cc(-c2ccnc(NC3CCCCC3)n2)c2cccnc21 | 8900 | 
c1cnc2[nH]cc(-c3ccnc(NCC4CCCCC4)n3)c2c1 | 368 | 
Cn1cc(-c2ccnc(NC3CCCCC3)n2)c2cccnc21 | 52100 | > 10000
FC(F)(F)c1ccccc1Nc1nccc(-c2c[nH]c3ncccc23)n1 | 392 | 
Cc1ccccc1Nc1nccc(-c2c[nH]c3ncccc23)n1 |  | 3

Next, values leading:

IC50 (HeLa) [nM] | IC50 [1] [nM] | SMILES
95 | 13 | Brc1ccccc1Nc1nccc(-c2c[nH]c3ncccc23)n1
3 | 1 | Cc1cc(CCN2CCCCC2)ccc1Nc1nccc(-c2c[nH]c3ncccc23)n1
140 | 9 | Clc1ccccc1Nc1nccc(-c2c[nH]c3ncccc23)n1
130 | 280 | Cc1[nH]c2ncccc2c1-c1ccnc(N[C@H]2CC[C@H](N)CC2)n1
31 |  | c1cnc2[nH]cc(-c3ccnc(NC4CCCCC4)n3)c2c1
23 |  | CC(=O)n1cc(-c2ccnc(NC3CCCCC3)n2)c2cccnc21
3 | 1.9 | Cc1cc(CCN2CCOCC2)ccc1Nc1nccc(-c2c[nH]c3ncccc23)n1
3 | 0.6 | Cc1cc(CCN2CCCC2)ccc1Nc1nccc(-c2c[nH]c3ncccc23)n1
1 | 2 | N[C@H]1CC[C@H](Nc2nccc(-c3c[nH]c4ncccc34)n2)CC1
11 | 0.6 | Cc1cc(CCO)ccc1Nc1nccc(-c2c[nH]c3ncccc23)n1
92 |  | Fc1ccccc1Nc1nccc(-c2c[nH]c3ncccc23)n1

— ChEMBL document CHEMBL1149360, “Synthesis of 2-amino-4-(7-azaindol-3-yl)pyrimidines as cyclin dependent kinase 1 (CDK1) inhibitors” (Bioorg Med Chem Lett, 2006)
